Key:
Cytochrome P450 2B6 [1] = target: T1, Cytochrome P450 2B6 (Homo sapiens, UniProt P20813); assay: Inhibition of CYP2B6 (unknown origin) assessed as reduction in hydroxybupropion formation at 10 uM incubated for 10 mins by uHPLC-MS/MS method; format: ADME; conditions: 10 min, 10 µM
T1 sequence (P20813 whole entry): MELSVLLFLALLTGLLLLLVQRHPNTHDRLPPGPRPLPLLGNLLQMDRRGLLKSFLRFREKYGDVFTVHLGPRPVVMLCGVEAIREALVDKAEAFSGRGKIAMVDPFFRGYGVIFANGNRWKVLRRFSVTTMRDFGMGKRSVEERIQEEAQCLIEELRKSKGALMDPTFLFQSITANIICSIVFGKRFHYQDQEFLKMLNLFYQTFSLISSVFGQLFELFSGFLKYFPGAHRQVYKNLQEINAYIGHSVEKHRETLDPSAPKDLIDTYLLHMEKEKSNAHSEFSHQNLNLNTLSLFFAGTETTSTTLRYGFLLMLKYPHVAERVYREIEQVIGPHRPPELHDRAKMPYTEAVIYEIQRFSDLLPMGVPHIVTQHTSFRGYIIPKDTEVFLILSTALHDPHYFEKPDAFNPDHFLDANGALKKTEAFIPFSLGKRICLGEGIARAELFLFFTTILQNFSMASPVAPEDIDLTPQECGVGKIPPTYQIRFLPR
Procedure, shortened: (§1)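 CYP2B6 insect microsomes were coincubated with the probe substrate bupropion plus test compound at 10 μM. Hydroxybupropion formation was measured and compared with a vehicle control.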

Liver microsome [2] = assay: Drug metabolism in pooled human liver microsomes assessed as metabolite formation at 10 uM incubated for 60 mins in presence of NADPH by uHPLC-MS/MS method; format: ADME; conditions: 1 h
Procedure, shortened: (§2)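 Metabolite identification in human liver microsome incubations with 10 μM substrate. Products were assigned by m/z (monooxygenated, dihydroxylated, N-dealkylated), uHPLC retention time and MS/MS fragment ions. Parallel incubations in isotopic water located the inserted oxygen from +2 shifts in fragment masses.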

[3] = Retention time of the compound by uHPLC-MS/MS method; format: physicochemical; procedure, shortened: as §2
Liver microsome [4] = assay: Drug metabolism in pooled human liver microsomes assessed as compound formation at 10 uM incubated for 60 mins in presence of NADPH by uHPLC-MS/MS method; format: ADME; conditions: 1 h; procedure, shortened: as §2
Cytochrome P450 1A2 [5] = target: T2, Cytochrome P450 1A2 (Homo sapiens, UniProt P05177); assay: Drug metabolism assessed as CYP1A2 (unknown origin)-mediated compound formation at 10 uM incubated for 60 mins in presence of NADPH by uHPLC-MS/MS method; format: ADME; conditions: 1 h
T2 sequence (P05177 whole entry): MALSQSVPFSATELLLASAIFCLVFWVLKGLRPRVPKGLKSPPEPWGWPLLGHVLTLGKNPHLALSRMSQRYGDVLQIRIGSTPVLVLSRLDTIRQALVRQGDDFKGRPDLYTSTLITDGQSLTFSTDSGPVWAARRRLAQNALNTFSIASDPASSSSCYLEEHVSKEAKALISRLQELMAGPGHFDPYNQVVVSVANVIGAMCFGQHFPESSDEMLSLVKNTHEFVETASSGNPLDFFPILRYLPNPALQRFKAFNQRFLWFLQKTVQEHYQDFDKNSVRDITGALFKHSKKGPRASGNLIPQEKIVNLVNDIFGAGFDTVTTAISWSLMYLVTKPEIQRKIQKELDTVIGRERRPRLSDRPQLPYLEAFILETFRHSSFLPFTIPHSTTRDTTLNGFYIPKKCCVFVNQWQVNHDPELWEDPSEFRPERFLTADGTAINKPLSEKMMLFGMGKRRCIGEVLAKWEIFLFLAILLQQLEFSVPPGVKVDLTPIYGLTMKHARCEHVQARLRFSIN
Procedure, shortened: (§3)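 Individual cDNA-expressed human P450s (CYP2B6 in insect microsomes) were incubated separately with each analogue at 10 μM. The enzyme panel covers the major drug-metabolizing P450s. Products were monitored as the metabolites first found in human liver microsome incubations, identified by m/z and retention time.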

Cytochrome P450 3A5 = Cytochrome P450 3A5 (Homo sapiens, UniProt P20815); assay: Drug metabolism assessed as CYP3A5 (unknown origin)-mediated compound formation at 10 uM incubated for 60 mins in presence of NADPH by uHPLC-MS/MS method; format: ADME; conditions: 1 h; procedure, shortened: as §3
Cytochrome P450 2B6 [6] = target: T1, Cytochrome P450 2B6; assay: Drug metabolism assessed as CYP2B6 (unknown origin)-mediated compound formation at 10 uM incubated for 60 mins in presence of NADPH by uHPLC-MS/MS method; format: ADME; conditions: 1 h; procedure, shortened: as §3
Liver microsome [7] = assay: Drug metabolism in pooled human liver microsomes assessed as N-dealkylated metabolite formation at 10 uM incubated for 60 mins in presence of NADPH by uHPLC-MS/MS method; format: ADME; conditions: 1 h; procedure, shortened: as §2
CYP2B6 = target: T3, CYP2B6 (Homo sapiens, UniProt P20813); assay: Inhibition of CYP2B6 (unknown origin) assessed as reduction in hydroxybupropion formation by measuring remaining enzyme activity at 10 uM incubated for 10 mins by uHPLC-MS/MS method; format: ADME; conditions: probe bupropion (hydroxybupropion formation), read-out: Activity; procedure, shortened: as §1
T3 sequence (P20813 whole entry): T1 sequence (P20813 whole entry)

Cytochrome P450 2C19 = Cytochrome P450 2C19 (Homo sapiens, UniProt P33261); assay: Drug metabolism assessed as CYP2C19 (unknown origin)-mediated metabolite formation at 10 uM incubated for 60 mins in presence of NADPH by uHPLC-MS/MS method; format: ADME; conditions: 1 h; procedure, shortened: as §3
Cytochrome P450 2D6 = Cytochrome P450 2D6 (Homo sapiens, UniProt P10635); assay: Drug metabolism assessed as CYP2D6 (unknown origin)-mediated metabolite formation at 10 uM incubated for 60 mins in presence of NADPH by uHPLC-MS/MS method; format: ADME; conditions: 1 h; procedure, shortened: as §3
Cytochrome P450 1A2 [8] = target: T2, Cytochrome P450 1A2; assay: Drug metabolism assessed as CYP1A2 (unknown origin)-mediated metabolite formation at 10 uM incubated for 60 mins in presence of NADPH by uHPLC-MS/MS method; format: ADME; conditions: 1 h; procedure, shortened: as §3

Sequence of Cytochrome P450 2C19 (P33261 whole entry): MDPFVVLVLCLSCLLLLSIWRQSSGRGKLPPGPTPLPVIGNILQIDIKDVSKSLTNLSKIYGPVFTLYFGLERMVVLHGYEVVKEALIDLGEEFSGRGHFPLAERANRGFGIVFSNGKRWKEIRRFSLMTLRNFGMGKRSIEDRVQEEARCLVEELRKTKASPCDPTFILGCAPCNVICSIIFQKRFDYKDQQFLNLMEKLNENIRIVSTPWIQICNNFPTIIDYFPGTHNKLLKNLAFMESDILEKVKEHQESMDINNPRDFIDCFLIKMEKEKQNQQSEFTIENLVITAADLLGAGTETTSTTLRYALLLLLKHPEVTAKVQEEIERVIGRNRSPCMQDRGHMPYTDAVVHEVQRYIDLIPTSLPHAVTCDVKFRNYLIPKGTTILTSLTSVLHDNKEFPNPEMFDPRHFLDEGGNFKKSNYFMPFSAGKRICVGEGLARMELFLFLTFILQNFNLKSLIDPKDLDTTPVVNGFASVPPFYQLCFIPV
Sequence of Cytochrome P450 2D6 (P10635 whole entry): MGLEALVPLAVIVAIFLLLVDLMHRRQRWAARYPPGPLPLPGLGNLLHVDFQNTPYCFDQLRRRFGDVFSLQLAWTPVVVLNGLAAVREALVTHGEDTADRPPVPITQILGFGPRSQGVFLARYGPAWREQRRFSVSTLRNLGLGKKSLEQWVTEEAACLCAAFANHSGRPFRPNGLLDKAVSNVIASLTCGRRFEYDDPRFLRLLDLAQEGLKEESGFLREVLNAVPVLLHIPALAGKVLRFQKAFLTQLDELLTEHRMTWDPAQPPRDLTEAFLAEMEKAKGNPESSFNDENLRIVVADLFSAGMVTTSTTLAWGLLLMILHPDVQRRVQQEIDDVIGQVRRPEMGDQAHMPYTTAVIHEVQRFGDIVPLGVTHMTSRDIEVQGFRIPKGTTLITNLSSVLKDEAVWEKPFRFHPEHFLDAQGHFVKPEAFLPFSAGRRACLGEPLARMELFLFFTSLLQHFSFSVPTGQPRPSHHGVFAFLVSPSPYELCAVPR
Sequence of Cytochrome P450 3A5 (P20815 whole entry): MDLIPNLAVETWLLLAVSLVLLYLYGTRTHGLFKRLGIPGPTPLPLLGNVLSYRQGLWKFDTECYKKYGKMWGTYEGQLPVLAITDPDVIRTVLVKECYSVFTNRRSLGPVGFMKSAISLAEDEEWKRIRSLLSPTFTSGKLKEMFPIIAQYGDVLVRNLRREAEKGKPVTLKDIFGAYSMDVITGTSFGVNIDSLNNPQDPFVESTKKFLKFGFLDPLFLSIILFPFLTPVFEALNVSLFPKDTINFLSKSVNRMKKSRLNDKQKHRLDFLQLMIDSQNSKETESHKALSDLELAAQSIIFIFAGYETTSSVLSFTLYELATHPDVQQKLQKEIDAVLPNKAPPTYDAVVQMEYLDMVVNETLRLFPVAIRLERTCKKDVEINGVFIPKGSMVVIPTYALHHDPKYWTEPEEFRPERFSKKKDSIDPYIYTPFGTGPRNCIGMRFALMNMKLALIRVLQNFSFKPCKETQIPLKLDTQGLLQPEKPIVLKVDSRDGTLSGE

Compound: COc1ccc(C(=O)Nc2ccc(Cl)cc2C(O)(C#CC2CC2)C(F)(F)F)cc1 (racemic)
- inhibition (INH) (Cytochrome P450 2B6 [1]): Not Active
- Drug metabolism (Liver microsome [2]): metabolite_detected

Compound: CCC(O)C#CC1(C(F)(F)F)OC(=O)Nc2ccc(Cl)cc21 (stereo not drawn)
- Retention_time [3]: 5.6 min
- Drug metabolism (Liver microsome [4]): metabolite_detected

Compound: CCCC#CC1(C(F)(F)F)OC(=O)Nc2c(O)cc(Cl)cc21 (stereo not drawn)
- Drug metabolism (Cytochrome P450 1A2 [5]): metabolite_detected
- Retention_time [3]: 6.98 min
- Drug metabolism (Liver microsome [4]): metabolite_detected
- Drug metabolism (Cytochrome P450 3A5): metabolite_detected
- Drug metabolism (Cytochrome P450 2B6 [6]): metabolite_detected

Compound: COc1ccc(CNc2ccc(Cl)cc2[C@@](O)(C#CC2CC2)C(F)(F)F)cc1
- Drug metabolism (Liver microsome [7]): metabolite_detected
- activity at 10 min, 10 µM (CYP2B6): 52%
- Drug metabolism (Cytochrome P450 2C19): metabolite_detected
- Drug metabolism (Cytochrome P450 2D6): metabolite_detected
- Drug metabolism (Cytochrome P450 1A2 [8]): metabolite_detected

Compound: CC(O)CC#CC1(C(F)(F)F)OC(=O)Nc2ccc(Cl)cc21 (stereo not drawn)
- Retention_time [3]: 5.11 min
- Drug metabolism (Liver microsome [4]): metabolite_detected

Compound: O=C1Nc2ccc(Cl)cc2[C@@](/C=C/C2(O)CC2)(C(F)(F)F)O1
- Retention_time [3]: 4.98 min
- Drug metabolism (Liver microsome [4]): metabolite_detected

Compound: COc1ccc(CNc2ccc(Cl)cc2[C@](O)(C#CC2CC2)C(F)(F)F)cc1
- Drug metabolism (Liver microsome [7]): metabolite_detected
- activity at 10 min, 10 µM (CYP2B6): 62%
- Drug metabolism (Cytochrome P450 2C19): metabolite_detected
- Drug metabolism (Cytochrome P450 2D6): metabolite_detected
- Drug metabolism (Cytochrome P450 1A2 [8]): metabolite_detected
